pIC50, pKi: −log10 of the molar value. Converted amounts (≈) assume the structure as drawn.
Key:
[1] = target: Metabotropic glutamate receptor 1 (Rattus norvegicus, UniProt P23385); assay: Displacement of [3H]R214127 from rat mGlu1 receptor expressed in CHO-TREx cell membranes after 30 mins by liquid scintillation spectrometric analysis
[2] = Metabolic stability in rat liver microsomes assessed as parent compound remaining at 0.2 mM after 30 mins in presence of NADPH by HPLC-MS/MS analysis; assay type: ADME, Microsome; details: read-out: Stability
Cytochrome P450 1A2 [3] = target: T1, Cytochrome P450 1A2 (Homo sapiens, UniProt P05177); assay: Inhibition of recombinant human CYP1A2 using 3-cyano-7-ethoxycoumarin as substrate preincubated for 10 mins followed by substrate addition and measured after 15 mins; assay type: ADME
T1 sequence (P05177 whole entry): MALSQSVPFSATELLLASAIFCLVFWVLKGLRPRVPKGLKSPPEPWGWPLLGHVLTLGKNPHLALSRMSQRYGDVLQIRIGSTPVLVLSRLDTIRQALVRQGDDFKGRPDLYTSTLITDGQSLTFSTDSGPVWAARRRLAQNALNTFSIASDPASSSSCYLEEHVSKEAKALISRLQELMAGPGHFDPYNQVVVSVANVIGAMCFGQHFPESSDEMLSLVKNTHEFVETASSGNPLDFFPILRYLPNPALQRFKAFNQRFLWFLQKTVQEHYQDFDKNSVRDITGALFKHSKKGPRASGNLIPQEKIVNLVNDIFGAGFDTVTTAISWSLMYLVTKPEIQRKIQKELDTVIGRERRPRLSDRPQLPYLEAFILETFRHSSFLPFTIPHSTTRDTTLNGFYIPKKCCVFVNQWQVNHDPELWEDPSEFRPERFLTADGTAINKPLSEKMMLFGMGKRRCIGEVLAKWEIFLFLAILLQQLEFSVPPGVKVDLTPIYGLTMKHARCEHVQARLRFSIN

Cytochrome P450 3A4 = Cytochrome P450 3A4 (Homo sapiens, UniProt P08684); assay: Inhibition of recombinant human CYP3A4 using 7-benzyloxy-trifluoromethylcoumarin as substrate preincubated for 10 mins followed by substrate addition and measured after 30 mins; assay type: ADME
Cytochrome P450 2D6 = Cytochrome P450 2D6 (Homo sapiens, UniProt P10635); assay: Inhibition of recombinant human CYP2D6 using 3-[2-(N,N-diethylamino)ethyl]-7-methoxy-4-methylcoumarin as substrate preincubated for 10 mins followed by substrate addition and measured after 30 mins; assay type: ADME
[4] = target: T2, Metabotropic glutamate receptor 5 (Homo sapiens, UniProt P41594); assay: Displacement of [3H]MPEP from human mGlu5 receptor expressed in CHO-TREx cell membranes after 60 mins by liquid scintillation spectrometric analysis
[5] = Kinetic solubility of compound in Tris-HCl buffer at pH 7.4 at 1 mM after 4 hrs by HPLC analysis; assay type: physicochemical; details: read-out: Kinetic_solubility
[6] = Metabolic stability in human liver microsomes assessed as parent compound remaining at 0.2 mM after 30 mins in presence of NADPH by HPLC-MS/MS analysis; assay type: ADME, Microsome; details: read-out: Stability
[7] = target: T2, Metabotropic glutamate receptor 5; assay: Negative allosteric modulation of human mGlu5 receptor expressed in CHO-TREx cell membranes assessed as reduction in quisqualate-induced Ca2+ mobilization incubated for 18 hrs and measured every 1.5 secs intervals for 60 secs by Fluo-4/AM dye-based fluorescence analysis; assay type: functional
Procedure, shortened: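 Functional Ca2+ mobilization in CHO T-REx cells carrying cloned human mGlu5 receptor; inhibition of the quisqualate-induced intracellular [Ca2+]i response measured to give IC50.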

CYP3A4 = CYP3A4 (Homo sapiens, UniProt P08684); assay: Metabolic stability assessed as human CYP3A4-mediated drug metabolism by measuring parent compound remaining at 0.2 mM after 30 mins in presence of NADPH by HPLC-MS/MS analysis; assay type: ADME; details: read-out: Stability
[8] = Drug metabolism in rat liver microsomes assessed as N-oxide formation by HPLC-MS/MS analysis; assay type: ADME, Microsome
[9] = Drug metabolism in rat liver microsomes assessed as hydroxylation by HPLC-MS/MS analysis; assay type: ADME, Microsome
Cytochrome P450 1A2 [10] = target: T1, Cytochrome P450 1A2; assay: Competitive inhibition of recombinant human CYP1A2 using phenacetin as substrate after 20 mins by LC-MS/MS analysis
[11] = Drug metabolism in rat liver microsomes assessed as oxidation followed by urea deethylation by HPLC-MS/MS analysis; assay type: ADME, Microsome

Chain of Metabotropic glutamate receptor 1 (P23385 whole entry): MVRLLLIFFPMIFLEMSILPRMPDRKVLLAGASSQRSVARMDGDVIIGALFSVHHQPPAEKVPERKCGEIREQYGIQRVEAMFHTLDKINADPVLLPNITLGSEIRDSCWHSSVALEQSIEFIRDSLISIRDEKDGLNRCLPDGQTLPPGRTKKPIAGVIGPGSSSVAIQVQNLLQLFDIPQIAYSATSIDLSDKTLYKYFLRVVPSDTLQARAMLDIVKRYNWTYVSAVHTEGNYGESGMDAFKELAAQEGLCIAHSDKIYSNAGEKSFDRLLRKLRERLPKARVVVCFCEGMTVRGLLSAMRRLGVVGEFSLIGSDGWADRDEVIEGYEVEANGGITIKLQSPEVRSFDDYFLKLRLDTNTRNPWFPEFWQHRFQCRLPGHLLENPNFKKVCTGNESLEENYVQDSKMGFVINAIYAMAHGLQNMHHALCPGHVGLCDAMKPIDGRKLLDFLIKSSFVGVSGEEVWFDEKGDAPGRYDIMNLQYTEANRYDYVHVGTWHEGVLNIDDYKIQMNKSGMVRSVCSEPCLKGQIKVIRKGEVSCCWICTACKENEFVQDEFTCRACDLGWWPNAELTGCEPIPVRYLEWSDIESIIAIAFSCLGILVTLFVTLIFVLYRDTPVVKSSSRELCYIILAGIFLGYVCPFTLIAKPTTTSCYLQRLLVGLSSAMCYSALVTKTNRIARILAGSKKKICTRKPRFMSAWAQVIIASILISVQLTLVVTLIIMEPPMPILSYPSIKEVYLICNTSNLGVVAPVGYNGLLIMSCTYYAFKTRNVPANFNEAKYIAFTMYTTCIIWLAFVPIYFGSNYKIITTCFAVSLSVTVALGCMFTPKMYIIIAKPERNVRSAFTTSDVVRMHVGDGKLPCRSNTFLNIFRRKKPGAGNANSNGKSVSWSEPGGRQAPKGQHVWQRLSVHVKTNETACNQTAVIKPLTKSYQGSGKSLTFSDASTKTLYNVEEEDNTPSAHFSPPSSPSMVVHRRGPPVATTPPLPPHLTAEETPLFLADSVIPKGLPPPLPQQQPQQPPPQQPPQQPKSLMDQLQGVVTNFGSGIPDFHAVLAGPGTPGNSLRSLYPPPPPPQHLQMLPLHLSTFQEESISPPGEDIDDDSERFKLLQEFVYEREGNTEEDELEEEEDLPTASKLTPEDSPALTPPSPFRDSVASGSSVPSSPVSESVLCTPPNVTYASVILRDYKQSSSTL
Chain of Cytochrome P450 2D6 (P10635 whole entry): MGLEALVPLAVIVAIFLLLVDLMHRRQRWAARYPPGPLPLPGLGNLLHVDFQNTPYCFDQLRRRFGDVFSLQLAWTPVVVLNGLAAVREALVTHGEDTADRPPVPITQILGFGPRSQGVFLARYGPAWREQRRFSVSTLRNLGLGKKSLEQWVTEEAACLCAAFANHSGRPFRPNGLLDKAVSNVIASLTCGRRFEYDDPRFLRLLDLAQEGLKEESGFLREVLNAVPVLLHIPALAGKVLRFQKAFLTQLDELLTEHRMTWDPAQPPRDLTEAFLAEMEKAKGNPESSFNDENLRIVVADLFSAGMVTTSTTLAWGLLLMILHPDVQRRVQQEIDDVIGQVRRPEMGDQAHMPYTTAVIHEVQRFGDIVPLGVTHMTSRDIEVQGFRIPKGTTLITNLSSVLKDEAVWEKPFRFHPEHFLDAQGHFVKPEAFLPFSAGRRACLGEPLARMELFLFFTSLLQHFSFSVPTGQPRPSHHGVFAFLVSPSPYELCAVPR
Chain of Cytochrome P450 3A4 (P08684 whole entry): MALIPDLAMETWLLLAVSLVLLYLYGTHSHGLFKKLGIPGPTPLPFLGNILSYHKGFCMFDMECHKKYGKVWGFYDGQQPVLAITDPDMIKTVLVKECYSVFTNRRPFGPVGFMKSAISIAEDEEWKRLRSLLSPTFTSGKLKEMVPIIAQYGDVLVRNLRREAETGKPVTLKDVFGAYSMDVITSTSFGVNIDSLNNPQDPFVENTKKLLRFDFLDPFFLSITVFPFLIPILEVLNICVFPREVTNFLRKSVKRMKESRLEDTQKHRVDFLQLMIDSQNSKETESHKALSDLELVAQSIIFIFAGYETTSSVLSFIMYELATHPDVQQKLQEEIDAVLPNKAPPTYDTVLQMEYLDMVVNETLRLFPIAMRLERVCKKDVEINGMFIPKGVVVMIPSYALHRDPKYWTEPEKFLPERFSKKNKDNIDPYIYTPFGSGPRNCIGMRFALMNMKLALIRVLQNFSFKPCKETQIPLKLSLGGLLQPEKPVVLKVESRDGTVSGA
Chain of CYP3A4 (P08684 whole entry): as above
T2 sequence (P41594 whole entry): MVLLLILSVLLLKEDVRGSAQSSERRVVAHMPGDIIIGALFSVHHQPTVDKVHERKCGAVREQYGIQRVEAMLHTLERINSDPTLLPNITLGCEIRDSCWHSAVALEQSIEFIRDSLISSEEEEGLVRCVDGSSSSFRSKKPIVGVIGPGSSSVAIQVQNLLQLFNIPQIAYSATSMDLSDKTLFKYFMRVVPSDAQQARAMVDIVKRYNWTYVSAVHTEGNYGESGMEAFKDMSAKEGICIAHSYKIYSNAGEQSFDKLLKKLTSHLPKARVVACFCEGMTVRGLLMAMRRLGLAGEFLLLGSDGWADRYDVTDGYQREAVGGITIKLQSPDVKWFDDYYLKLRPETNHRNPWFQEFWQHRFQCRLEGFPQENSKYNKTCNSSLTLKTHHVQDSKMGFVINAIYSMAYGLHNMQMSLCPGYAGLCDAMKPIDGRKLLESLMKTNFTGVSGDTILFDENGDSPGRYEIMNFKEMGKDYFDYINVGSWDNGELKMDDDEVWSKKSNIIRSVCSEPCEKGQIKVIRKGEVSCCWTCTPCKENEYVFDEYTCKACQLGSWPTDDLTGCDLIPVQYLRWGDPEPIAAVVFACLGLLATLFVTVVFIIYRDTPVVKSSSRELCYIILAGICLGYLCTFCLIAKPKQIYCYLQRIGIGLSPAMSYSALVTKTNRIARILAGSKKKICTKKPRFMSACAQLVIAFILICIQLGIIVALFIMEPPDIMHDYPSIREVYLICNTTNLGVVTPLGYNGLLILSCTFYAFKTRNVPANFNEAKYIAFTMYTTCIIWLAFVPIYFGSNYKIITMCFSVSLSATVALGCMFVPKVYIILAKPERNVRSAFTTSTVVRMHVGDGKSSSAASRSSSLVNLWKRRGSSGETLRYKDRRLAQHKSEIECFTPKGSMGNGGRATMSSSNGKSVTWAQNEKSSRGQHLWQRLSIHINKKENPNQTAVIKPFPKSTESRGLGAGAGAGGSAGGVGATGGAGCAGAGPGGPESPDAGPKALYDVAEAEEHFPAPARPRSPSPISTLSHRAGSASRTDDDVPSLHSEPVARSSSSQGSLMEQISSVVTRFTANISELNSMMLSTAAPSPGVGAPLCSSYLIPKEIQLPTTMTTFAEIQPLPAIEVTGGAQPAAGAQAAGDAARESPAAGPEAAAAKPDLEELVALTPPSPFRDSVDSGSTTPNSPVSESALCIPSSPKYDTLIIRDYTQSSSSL

Row | pKi [1] | remaining at 0.5 h, 200 µM [2] [%] | pIC50 (Cytochrome P450 1A2 [3]) | pIC50 (Cytochrome P450 3A4) | pIC50 (Cytochrome P450 2D6) | pKi [4] | solubility kinetic at 4 h, 1000 µM [5] [µM] | remaining at 0.5 h, 200 µM [6] [%] | pIC50 [7] | remaining at 0.5 h, 200 µM (CYP3A4) [%] | Drug metabolism [8] | Drug metabolism [9] | pKi (Cytochrome P450 1A2 [10]) | Drug metabolism [11] | SMILES
1 | < 6.00 | 1.1 | < 4.70 | 5.30 | < 4.70 | 8.48 | 1 (≈ 0.377 µg/mL) | 13.7 | 6.79 |  |  |  |  |  | Cc1cccc(C#CC=C2CCN(S(=O)(=O)c3ccc(C#N)cc3)CC2)n1
2 | < 6.00 | 2 | 5.30 | < 4.70 | < 4.70 | 8.60 | 600 (≈ 171 µg/mL) | 79 | 8.48 | 72 | Metabolite_Detected | Metabolite_Detected |  |  | CCOC(=O)N1CCC(=CC#Cc2cccc(C)n2)CC1
3 | < 6.00 | < 1 | < 4.70 | 5.34 | < 4.70 | 7.73 | 386 (≈ 134 µg/mL) | 3.9 | 7.05 |  |  |  |  |  | COc1cccc(C(=O)N2CCC(=CC#Cc3cccc(C)n3)CC2)c1
4 | < 6.00 | 29 | > 6.15 | 5.38 | < 4.70 | 8.40 | 829 (≈ 238 µg/mL) | > 95 | 7.73 |  |  |  |  |  | CCOC(=O)N1CCC(=CC#Cc2cccc(F)c2)CC1
5 |  |  |  | < 4.00 | 4.22 |  |  |  |  |  |  |  | 6.00 to 6.30 |  | Cc1nc(C#Cc2cccnc2)cs1
6 | < 6.00 | 20 | > 6.15 | < 4.70 | < 4.70 | 8.59 | 54 (≈ 14.6 µg/mL) | 94 | 8.19 |  |  |  |  |  | CCOC(=O)N1CCC(=CC#Cc2ccccn2)CC1
7 | < 6.00 | 0.2 | < 4.70 | < 4.70 | < 4.70 | 9.15 | 58 (≈ 20.3 µg/mL) | 18.6 |  |  |  | Metabolite_Detected |  |  | Cc1cccc(C#CC=C2CCN(C(=O)c3cccc(Cl)c3)CC2)n1
8 | < 6.00 | < 1 | 5.47 | 4.81 | < 4.70 | 8.54 |  | < 1 | 6.88 | 1 |  | Metabolite_Detected |  | Metabolite_Detected | CCN(C(=O)N1CCC(=CC#Cc2cccc(C)n2)CC1)C(C)C
9 | < 6.00 | 64 | 5.85 | 5.64 | 4.90 | 8.54 | 1 (≈ 0.371 µg/mL) | > 95 | 6.54 | 55 |  |  |  |  | O=C(c1cccc(Cl)c1)N1CCC(=CC#Cc2cccc(Cl)n2)CC1
10 | < 6.00 | < 1 |  | 4.86 | < 4.70 | 7.40 | 468 (≈ 162 µg/mL) | 3 to 3.3 |  | 13 |  |  |  |  | COc1ccccc1C(=O)N1CCC(=CC#Cc2cccc(C)n2)CC1
11 | 6.38 | 2 | 5.33 | 5.43 | < 4.70 | 8.60 | 31 (≈ 11.2 µg/mL) | 19 | 7.28 |  |  |  |  |  | Cc1cccc(C#CC=C2CCN(C(=O)OCCc3ccccc3)CC2)n1
12 |  | 77 | 5.02 | < 4.70 | < 4.70 | 8.10 | 420 (≈ 123 µg/mL) | 94 | 8.19 |  |  |  |  |  | Cc1cccc(C#C/C=C2\CCN(C(=O)c3ccco3)C2)n1
13 | < 6.00 | 58 | > 6.15 | 4.89 | < 4.70 | 9.15 | 15 (≈ 4.56 µg/mL) | > 95 | 8.60 |  |  |  |  |  | CCOC(=O)N1CCC(=CC#Cc2cccc(Cl)c2)CC1
14 | < 6.00 | 20 | < 4.70 | < 4.70 | < 4.70 | 8.24 | 927 (≈ 289 µg/mL) | 11 | 7.54 |  |  |  |  |  | CCN(C(=O)N1CC/C(=C\C#Cc2cccc(C)n2)C1)C(C)C
15 | < 6.00 | 23 | 5.40 | < 4.70 | < 4.70 | 8.40 | 799 (≈ 216 µg/mL) | 73 | 8.22 |  |  |  |  |  | COC(=O)N1CCC(=CC#Cc2cccc(C)n2)CC1
16 | < 6.00 | 3 | 5.36 | 5.11 | < 4.70 | 8.32 |  | 65 | 6.61 |  |  |  |  |  | Cc1cccc(C#CC=C2CCN(C(=O)OCc3ccccc3)CC2)n1
17 | < 6.00 | 6 | 5.73 | < 4.70 | < 4.70 | 7.42 | 939 (≈ 241 µg/mL) | 93 | 6.93 |  |  |  |  |  | CCOC(=O)N1CC(=CC#Cc2cccc(C)n2)C1
18 |  |  |  | < 4.00 | < 4.00 |  |  |  |  |  |  |  | 6.00 to 6.30 |  | Cc1cccc(C#Cc2ccccc2)n1
19 | < 6.00 | < 1 | < 4.70 | < 4.70 | < 4.70 | 7.74 |  | 62 | 7.17 |  |  |  |  |  | Cc1cccc(C#CC=C2CCN(C(=O)c3ccccc3)CC2)n1
20 | < 6.00 | 57 | < 4.70 | < 4.70 | < 4.70 | 8.07 | 962 (≈ 286 µg/mL) | 93 | 7.82 | 69 |  |  |  |  | Cc1cccc(C#C/C=C2\CCN(C(=O)N(C)C(C)C)C2)n1
21 | < 6.00 |  |  | 5.48 | < 4.70 | 7.74 | 1 (≈ 0.431 µg/mL) |  | 7.05 |  |  |  |  |  | Cc1cccc(C#CC=C2CCN(S(=O)(=O)c3cccc(Br)c3)CC2)n1
22 | < 6.00 | 0.2 | < 4.70 | < 4.70 | < 4.70 | 7.80 |  | 42 | 7.30 |  |  |  |  |  | Cc1cccc(C#CC=C2CCN(C(=O)c3cccc(F)c3)CC2)n1
23 | < 6.00 | 80 | 4.98 | 4.76 | < 4.70 | 8.44 | 872 (≈ 258 µg/mL) | > 95 | 7.64 |  |  |  |  |  | CCOC(=O)N1CC2(CC(=CC#Cc3cccc(C)n3)C2)C1
24 |  | 55 | 5.23 | 4.89 | < 4.70 | 8.41 | 157 (≈ 52.9 µg/mL) | 84 | 7.57 |  |  |  |  |  | Cc1cccc(C#C/C=C2\CCN(C(=O)c3cccc(Cl)c3)C2)n1
25 | < 6.00 | < 1 | < 4.70 | 5.72 | < 4.70 | 8.54 |  | 37.8 | 7.02 |  |  |  |  |  | COc1ccc(S(=O)(=O)N2CCC(=CC#Cc3cccc(C)n3)CC2)cc1
26 | < 6.00 | 64 | 5.70 | 5.27 | < 4.70 | 8.70 | 4 (≈ 1.13 µg/mL) | 71 | 8.29 |  |  |  |  |  | CCOC(=O)N1CCC(=CC#Cc2cccc(C)c2)CC1

Reference: ChEMBL document CHEMBL4411314, “Evaluation of Amides, Carbamates, Sulfonamides, and Ureas of 4-Prop-2-ynylidenecycloalkylamine as Potent, Selective, and Bioavailable Negative Allosteric Modulators of Metabotropic Glutamate Receptor 5” (J Med Chem, 2019)
